# This is a sample that favours compounds with a hit; in the whole collection about 9.4% have one here.
# Mdm2-MdmX inh = human Mdm2/MdmX binding inhibition; SaOS-2 split-luciferase Mdm2/MdmX complementation, luminescence; inhibition, % at 8 µM; AID 485346; 3% of 330,000 active;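 active = inhibition of at least 50% at 8 µM in the primary screen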
# Target sequence (O15151 whole entry, looked up): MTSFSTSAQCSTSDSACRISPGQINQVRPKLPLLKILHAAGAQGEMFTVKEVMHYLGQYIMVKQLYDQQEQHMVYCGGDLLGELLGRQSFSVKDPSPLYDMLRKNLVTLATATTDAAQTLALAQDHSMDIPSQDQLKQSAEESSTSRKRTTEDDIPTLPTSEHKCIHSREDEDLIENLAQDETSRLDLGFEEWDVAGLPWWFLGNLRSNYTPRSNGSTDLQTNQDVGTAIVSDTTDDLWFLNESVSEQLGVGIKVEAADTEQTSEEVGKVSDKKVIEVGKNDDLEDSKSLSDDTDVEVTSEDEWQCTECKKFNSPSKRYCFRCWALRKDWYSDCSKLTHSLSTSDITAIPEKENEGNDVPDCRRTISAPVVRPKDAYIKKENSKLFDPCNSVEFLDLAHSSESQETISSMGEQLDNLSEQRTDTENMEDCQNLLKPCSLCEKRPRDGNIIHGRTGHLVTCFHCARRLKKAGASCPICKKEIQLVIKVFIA
# Target sequence (Q00987 whole entry, looked up): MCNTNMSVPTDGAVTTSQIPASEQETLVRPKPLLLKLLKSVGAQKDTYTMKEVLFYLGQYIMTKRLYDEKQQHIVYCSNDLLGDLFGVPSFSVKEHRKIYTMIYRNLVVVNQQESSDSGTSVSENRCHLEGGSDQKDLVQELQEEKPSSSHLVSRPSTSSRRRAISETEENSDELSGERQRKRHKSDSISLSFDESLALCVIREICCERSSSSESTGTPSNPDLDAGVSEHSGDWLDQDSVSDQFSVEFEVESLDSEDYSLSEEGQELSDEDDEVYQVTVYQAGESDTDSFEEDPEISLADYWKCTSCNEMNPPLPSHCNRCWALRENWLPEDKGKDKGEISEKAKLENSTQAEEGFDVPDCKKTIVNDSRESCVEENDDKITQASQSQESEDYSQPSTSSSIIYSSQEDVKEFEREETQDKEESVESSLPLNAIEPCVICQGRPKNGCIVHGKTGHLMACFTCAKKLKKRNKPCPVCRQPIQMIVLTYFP
# T cruzi inh = T. cruzi replication inhibition. AID 1885. 1.4% of 300,000 active. inhibition, % (test concentration not listed). T. cruzi beta-gal in NIH3T3, luminescence, 90 h;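 active = mean inhibition across valid replicates above about 55%, limit read from the data; inconclusive = mean below that limit but half or more replicates reach it; inactive = mean below it, under half of replicates reach it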;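 note: signal also drops with host cell toxicity which is not excluded here; 0% = plate median of DMSO wells and 100% = zero luminescence signal; higher percent means less beta-gal luminescence so fewer parasites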
#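 Read-out: Parasite load inhibition, % | Test system: Mouse NIH/3T3 fibroblasts infected with β-gal-expressing T. cruzi Tulahuen C4 | Amount: 5,000 cells/well | Medium: DMEM, 2% fetal bovine serum | Signal: GalScreen β-gal luminescence, detergent lysis, 60 min | Timing: 3 h attach, ≥90 h co-culture | Also added: Tulahuen C4 trypomastigotes, 5000/well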
# Beta apoptosis = beta cell apoptosis inhibition; protection from apoptosis, % (concentration not given with the values); AID 435005; 0.8% of 300,000 active; INS-1E cytokine-induced death, ATP luminescence, 48 h; percent of positive-control rescue, neutral wells zero;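 active = Every replicate reaches about 75%, or at least half do and their mean reaches it too, limit read from the data; inconclusive = At least half of replicates reach the limit but their mean does not; inactive = Under half of replicates reach the limit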;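 note: 0% = cytokine-treated negative control wells and 100% = positive control rescue; higher means more ATP so stronger rescue from cytokine killing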
# CSC inhib = cancer stem cell inhibition; cancer stem cell-like cells viability, luminescence; inhibition, % at 7.5 µM; 1.1% of 300,000 active; AID 2717; in the data active = inhibition above about 75%; inconclusive = no clear call, values can overlap the other calls; tested in HMLE shEcad cells
# SKKanGAS inh = inhibitors of SKKanGAS S. pyogenes growth in kanamycin (SK-promoter or general growth effect) | 1.3% of 300,000 active | BacTiter-Glo, 6 h | inhibition, % at 7.5 µM;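 active = mean replicate score, as percent of positive control median, at least 50; inconclusive = mean below 50 but one replicate at or above 50; inactive = mean and every replicate below 50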;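 note: strain carries kanamycin resistance gene driven by streptokinase promoter and grows in 40 µg/ml kanamycin; loss of luminescence reflects streptokinase promoter inhibition or plain growth inhibition; 0% = median of DMSO wells and 100% = positive control at its reference dose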
# L major viab = Leishmania major promastigote growth inhibition | Leishmania major promastigotes, resazurin fluorescence viability | inhibition, % at 10 µM | 9% of 200,000 active; in the data active = inhibition above about 50%;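 note: promastigotes grown with compound for 44 hours at 28 °C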
# Mdm2-MdmX conf = confirmation of human Mdm2/MdmX interaction inhibitors; AID 489028; shares compounds with Mdm2-MdmX inh; Mdm2-MdmX binding, luminescent assay; inhibition, % at 8 µM; 55% of 10,000 active; in the data active = inhibition above about 40%
# FLuc counter = inhibits full-length luciferase, flagging false Mdm2/MdmX hits; shares compounds with Mdm2-MdmX inh; SaOS-2 full-length luciferase counterscreen, luminescence; inhibition, % at 8 µM; 77% of 6,200 active; AID 504607;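 active = mean inhibition at 8 µM reaching about 37%, which flags the compound as non-specific, limit read from the data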;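 note: p53-null SaOS-2 cells with luciferase driven by a doxycycline-inducible promoter; compound on cells about two nights before reading with doxycycline added after day one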
# * marks the source's active call; other numbers are inactive results; u = inconclusive; x = no result given.
SMILES,Mdm2-MdmX inh,T cruzi inh,Beta apoptosis,CSC inhib,SKKanGAS inh,L major viab,Mdm2-MdmX conf,FLuc counter
CC1=NOC(=O)/C1=C\c1ccc(-c2ccc(Cl)cc2Cl)o1,64*,-22,x,x,70*,93*,6,x
COc1cc(OC)cc(C(=O)N[C@H](C(=O)NCCc2ccc(S(N)(=O)=O)cc2)C(C)C)c1,5,-4,-1,x,-7,x,x,x
COc1cccc(N2CCN(C(=O)c3ccc(CS(=O)c4ccccc4C)o3)CC2)c1 (stereo not given),51*,8,7,54,7,x,50*,74*
Cc1ccc(S(=O)(=O)CCc2nc3ccccc3n2CCC#N)cc1,62*,-4,-18,-5,0,11,37,32
C=CCOC(=O)C1=C[C@H](c2coc3ccccc3c2=O)[C@@H](CCCO)[C@H](OCC)O1,-10,1,0,-9,-1,-3,x,x
O=C1NC(c2ccc(Br)cc2)Oc2ccccc21 (stereo not given),29,-4,-11,-8,8,x,x,x
O=C(N/N=C\c1ccc([N+](=O)[O-])s1)C1COc2ccccc2O1 (stereo not given),51*,16,-5,-6,17,x,55*,87*
O=C(NCc1ccc(/C=c2\sc3n(c2=O)CCN=3)o1)C(=O)Nc1ccccc1,x,6,x,10,-9,-6,x,x
CC[C@H]1CC2CN3CCc4c([nH]c5c([C@H]6C[C@H]7[C@H](CC)CN(C)[C@@H](Cc8c6[nH]c6ccccc86)[C@H]7C(=O)OC)c(OC)ccc45)C(C(=O)OC)(C2)C13,93*,51,49,103*,5,x,83*,37*
COc1ccc(/C=N/Nc2ncnc3c2[nH]c2ccc(C)cc23)c(OC)c1OC,77*,13,54,2,1,x,53*,10
CCOc1ccccc1OCCC(=O)N1CCN(S(=O)(=O)c2ccccc2[N+](=O)[O-])CC1,62*,x,-2,x,x,x,19,x
CCCSc1ccc(C(=O)Nc2ccc(Cl)cc2)cn1,-8,3,1,-24,-3,-3,x,x
CCCCc1ccc(NC(=O)CSc2nc3ncccc3[nH]2)cc1,34,12,20,-13,7,x,x,x
CN1C(=O)Nc2cccc3cccc1c23,52*,-5,3,6,-1,x,25,x
CCN1CCN(Cc2ccc(NC(=O)c3ccc(C)c(NC(=O)c4cc(-c5ccc(Br)cc5)n[nH]4)c3)cc2C(F)(F)F)CC1,99*,60*,-1,u,37,x,35,41*
C=CCOCC(O)Cn1c(N2CCCC2)nc2c1c(=O)[nH]c(=O)n2C (stereo not given),9,-21,0,-12,-4,x,x,x
Cc1ccc(C2=NN(C(=O)CCl)C(c3cccs3)C2)o1 (stereo not given),100*,0,-24,x,4,90*,100*,51*
COc1cc(NC(=O)c2cccs2)ccc1NC(=O)c1cc2ccccc2o1,89*,4,15,11,-1,-6,52*,117*
O=C(Nc1ccc(-c2csc(Nc3ccc(Cl)cc3)n2)cc1)c1cc([N+](=O)[O-])cc(C(F)(F)F)c1,71*,23,-2,149*,75*,x,11,x
COc1ccc(-c2oc3ccc(N4CCOCC4)cc3c2C#CC2(O)CCCCC2)cc1,73*,21,x,14,69*,x,59*,54*
C=CC[C@@H](CC(=O)N(CCO)Cc1ccccc1)C(=O)NC[C@H](OC(=O)[C@@H](CC=C)Cc1ccc(F)cc1)c1ccccc1,85*,x,4,30,x,x,71*,49*
NC(=O)c1oc2ccccc2c1NC(=O)c1ccc([N+](=O)[O-])o1,65*,32,35,x,73*,x,55*,32
COc1ccc(CNC(=O)CN2CCN(c3ccccc3O)CC2)cc1OC,-27,22,-1,-1,2,x,x,x
Cc1ccccc1NC(=O)c1ccc(S(=O)(=O)N(C)C)cc1,7,-8,x,-2,2,-2,x,x
CCOC(=O)C1CCCN(C(=O)CCCn2c(=O)c3cccn3c3cccnc32)C1 (stereo not given),17,2,-2,-22,0,x,x,x
SMILES,Mdm2-MdmX inh,T cruzi inh,Beta apoptosis,CSC inhib,SKKanGAS inh,L major viab,Mdm2-MdmX conf,FLuc counter
N#CC(c1ccc(Cl)nn1)c1ccc(Cl)cc1Cl (stereo not given),56*,4,-7,3,1,0,18,x
Cc1[nH]n(-c2ccccc2)c(=O)c1N=Nc1ccc2c(c1)OCO2,-46,-2,12,9,-11,-3,x,x
c1ccc(-c2sc3ccccc3c2-c2ccc(OCCN3CCCC3)cc2)cc1,100*,x,6,107*,x,x,46*,58*
CCOC(=O)C1=C(C)Nc2ccccc2N=C1NC(=O)C1CCN(C(=O)c2ccccc2C)CC1,17,x,-2,-13,x,x,x,x
Cc1sc(NC(=O)CCl)c(C(=O)c2ccccc2)c1C,54*,24,8,15,13,101*,4,x
[N-]=[N+]=NCCN1CCN(CCc2ccccc2)CCC1=O,3,-6,0,-4,-2,x,x,x
Cc1cc(Cl)c(S(=O)(=O)Nc2ccon2)cc1OCC(=O)NC1CCCCC1,2,0,0,x,-2,-5,x,x
Cc1ccccc1-c1nnc(SCC(=O)NC2CCCC2)n1C,17,2,4,0,-5,x,x,x
Cc1ccc(S(=O)(=O)Nc2cccc(C(=O)NCc3ccc(S(N)(=O)=O)cc3)c2)cc1,24,-9,0,-17,-1,x,x,x
COC(=O)c1ccc2nc(Nc3nc4c(F)cc(F)cc4s3)sc2c1,88*,-19,-4,45,u,52*,37,x
COc1ccc(C(=O)O/N=C(\N)c2ccccc2)cc1OC,62*,10,4,-6,-4,x,-10,x
CCOc1ccccc1NC(=O)COc1ccc2ccc(=O)oc2c1,27,6,-10,x,0,x,x,x
COC(=O)c1cc(=O)n(CCc2ccccc2F)c(=Nc2ccc(F)c(Cl)c2)s1,73*,54,76*,122*,-3,99*,13,x
CC(=O)N(C)C1=C(N2CCOCC2)C(=O)c2ccccc2C1=O,82*,-113,125*,x,-3,95*,86*,48*
CCN(CC)CCCN=C1N[C@@H](c2cccc(F)c2)C(C(=O)OC)=C(C)N1Cc1ccccc1,100*,x,-3,24,x,x,83*,59*
NC(=O)CSc1nc2ccccc2nc1SCC(N)=O,-28,6,-2,-19,0,-3,x,x

# From PubChem BioAssay
